The sample as a whole holds a higher share of hits than the screen did.
HUVEC inhibit: blocks proliferation of human endothelial cells; HUVEC proliferation, CellTiter-Glo luminescence, 72 h; hits give low values; viability, % at 10 µM (by protocol); actives 1.1% (n = 86,000);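 active = viability at or below 30%; inactive = viability above 30%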
H69AR growth 86K: blocks growth of human H69AR lung tumor cells; H69AR lung tumor viability, ATP luminescence, 72 h; hits give low values; viability, % at 10 µM; actives 6% (n = 85,000);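 active = viability at or below 40%; inactive = viability above 40%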;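 note: multidrug resistant small cell line overexpressing MRP-1 efflux transporter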
PTEN del growth: suppresses growth of cells with PTEN deletion | HCT116 PTEN-null viability, CellTiter-Glo, 60 h; hits give low values | viability, % at 10 µM | actives 1.2% (n = 140,000);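 active = viability at or below a set limit, 4 SD under the median of all tested compounds, cut at about 3.7% in these data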;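 note: PTEN knockout HCT116 line with beta catenin targeted HCT116 as companion control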
Fibroblast inh: blocks proliferation of human lung fibroblasts; LL 47 human lung fibroblast viability, ATP luminescence; hits give low values; viability, % at 10 µM; actives 1.1% (n = 85,000);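 active = viability at or below 50% in the single dose screen; inactive = viability above 50%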;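 note: compound exposure lasted 72 h before the ATP readout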
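Test system: LL 47 human lung fibroblasts / Incubation: 72 h compound exposure at 37 °C after overnight plating / Technique: luminescent ATP detection, CellTiter-Glo / Compound dosing: 0.1% DMSO in all compound wells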
Phagocyt inh: blocks phagocytosis by macrophages; J774A.1 macrophage IgG-bead phagocytosis, imaging; inhibition, % at 5 µM; actives 0.07% (n = 110,000);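 active = inhibition above the mean of the plate negative controls plus 5 SD, cut at about 13% in these data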;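 note: phagocytic index as fraction of beads internalized from green versus red external bead signal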
HCT116 bCat-KO: beta-catenin-lacking colon tumor cell growth suppression | HCT116 beta-catenin knockout viability, CellTiter-Glo, 60 h; hits give low values | viability, % at 10 µM | actives 1.5% (n = 140,000);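 active = viability at or under a set limit, the compound median less 4 SD, cut at about 6% in these data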
Large screens that a line does not name were inactive; [ ] = another dose, or the depositor's remark.

CCC(=O)NC(c1ccccc1OC)c1ccc2cccnc2c1O (centres undefined)	HUVEC inhibit 4.1, H69AR growth 86K 1.8, PTEN del growth 2.7, Fibroblast inh 11, HCT116 bCat-KO 3.9 (no result: Phagocyt inh)
COc1cccc(CN2CCC(N(CCc3ccccc3)Cc3ccccc3)CC2)c1OC	none (no result: HUVEC inhibit, H69AR growth 86K, Fibroblast inh)
CN1CCN(c2ccccc2NC(=O)c2ccc(-c3ccccc3)cc2)CC1	H69AR growth 86K 33
CCn1c(SCC(=O)Nc2cc3oc4ccccc4c3cc2OC)nnc1-c1cccs1	H69AR growth 86K 2.3
COc1ccc(-n2ncc3c(NCCN4CCOCC4)ncnc32)cc1	none
CN1CCN(c2ccccc2NC(=O)c2ccc(OCc3ccccc3)cc2)CC1	HUVEC inhibit 17, HCT116 bCat-KO 3.4 (no result: H69AR growth 86K)
CC(C)c1ccccc1NC(=O)C1CN(S(=O)(=O)c2ccccc2)CCN1S(=O)(=O)c1ccccc1 (centres undefined)	none (no result: HUVEC inhibit, H69AR growth 86K, Fibroblast inh)
CC(=O)NC1(C(F)(F)F)C(=O)NC(C)=C1C#N (centres undefined)	none
CCOC(=O)c1cc2c(=O)n3cccc(C)c3nc2n(Cc2ccco2)c1=NC(=O)c1ccccc1	H69AR growth 86K 24.7
O=C(O)CCN1CC2([N+](=O)[O-])C=CC(=O)C([N+](=O)[O-])(C1)C2CC(=O)c1ccccc1 (centres undefined)	none (no result: HUVEC inhibit, H69AR growth 86K, Fibroblast inh)
COc1cc2nc(NCCCN3CCN(C)CC3)n3nc(-c4ccccc4)nc3c2cc1OC	HUVEC inhibit 25.1, H69AR growth 86K 28.4, PTEN del growth 1.9, HCT116 bCat-KO 2.2
CC(C)(C)C(=O)/C(=C/c1cccc([N+](=O)[O-])c1)n1cncn1	PTEN del growth 0.5, HCT116 bCat-KO 0.7 (no result: HUVEC inhibit, H69AR growth 86K, Fibroblast inh)
CCC(C)Nc1nc(-c2cccc(OC)c2O)nc2ccccc12 (centres undefined)	H69AR growth 86K 4.9, PTEN del growth 2.1, HCT116 bCat-KO 2.5 (no result: Phagocyt inh)
CCOc1ccc(N2C(=O)/C(=C\c3ccccc3OC)S(=O)(=O)C2c2cccc([N+](=O)[O-])c2)cc1 (centres undefined)	none (no result: HUVEC inhibit, H69AR growth 86K, Fibroblast inh)
Cc1cccc(OCCCN2CCCCCC2)c1	none
Cc1[nH]n(-c2cccc3ccccc23)c(=O)c1/C=N/NC(=O)c1cccc([N+](=O)[O-])c1	PTEN del growth 3.6, HCT116 bCat-KO 4.5 (no result: HUVEC inhibit, H69AR growth 86K, Fibroblast inh)
Cc1csc(NC(=O)CSc2ncnc3c2cnn3-c2ccccc2Cl)n1	none
Cc1cnnn1-c1ccc(C(=O)CCl)cc1	H69AR growth 86K 0.0 (no result: Phagocyt inh)
C=CCNC(=O)C1CC(=O)N(c2ccc(OCC(=O)Nc3cccc(OC)c3)cc2)C1 (centres undefined)	none
COc1cccc(NC(=O)CN2CCN(c3ccc(F)cc3)CC2)c1	H69AR growth 86K 28
O=C1C(=C2CCCCC2)SC(=S)N1Cc1ccco1	H69AR growth 86K 11
O=C(c1ccc(F)cc1)C(CN1CCOCC1)c1ccccc1 (centres undefined)	PTEN del growth 1.6, Fibroblast inh 25, HCT116 bCat-KO 1.6
O=C(N/N=C/c1c[nH]c2ccccc12)c1cccc([N+](=O)[O-])c1	none (no result: HUVEC inhibit, H69AR growth 86K, Fibroblast inh)
Cc1ccc(NC2=C(NCCO)C(=O)c3ccccc3C2=O)cc1	none (no result: HUVEC inhibit, H69AR growth 86K, Fibroblast inh)
S=C(Nc1ccccc1Cl)N(CCN1CCCCC1)Cc1ccco1	none (no result: HUVEC inhibit, H69AR growth 86K, Fibroblast inh)
O=C(O)CCN1C(=O)C(=C2CCCCCC2)SC1=S	none
CCOc1cc(/C=C2/C(=N)N3C=CSC3=NC2=O)ccc1OCCCOc1ccccc1C	HUVEC inhibit 18, H69AR growth 86K 6.5, Fibroblast inh 32 (no result: Phagocyt inh)
Cc1cc(NC(=O)c2ccc3c(c2)C(=O)N(C)C3=O)no1	none
CCOc1ccc(S(=O)(=O)Oc2ccc3ccccc3c2)cc1	none (no result: HUVEC inhibit, H69AR growth 86K, Fibroblast inh)
COc1ccccc1CN(Cc1cc2cc(C)ccc2[nH]c1=O)Cc1nnnn1CC1CCCO1 (centres undefined)	none
COc1ccc(NS(=O)(=O)c2c(C)cc(C)cc2C)cc1	H69AR growth 86K 16
Cc1ccc(C2CC(c3cccs3)=NN2C(=O)CSC2=NN3CCCC(=O)N=C3S2)cc1 (centres undefined)	H69AR growth 86K 11
O=C(NCc1cccnc1)NC1(C(F)(F)F)Oc2ccccc2O1	H69AR growth 86K 28
CCOc1ccc(NC(=O)c2ccccc2OCC(=O)c2ccc(C)cc2)cc1	none (no result: HUVEC inhibit, H69AR growth 86K, Fibroblast inh)
O=C(c1c(Cl)nc2sccn12)N1CCN(c2cccc(Cl)c2)CC1	H69AR growth 86K 19.3
O=C(O)CC/C(=N/NC(=O)c1cccs1)c1ccccc1	none (no result: HUVEC inhibit, H69AR growth 86K, Fibroblast inh)
CCN(CC)c1cc(C)c2cc(NC(=O)c3ccc(Br)o3)ccc2n1	HUVEC inhibit 28 (no result: Phagocyt inh)
O=C1NN(c2ccc(Cl)c(Cl)c2)C(=O)/C1=C/c1cccc(OC(=O)c2cccs2)c1	H69AR growth 86K 5.4
N#CC(c1ccc(Cl)cc1)c1ccc2c(C(F)(F)F)cc(C(F)(F)F)nc2n1 (centres undefined)	HUVEC inhibit 27, H69AR growth 86K 4.6, PTEN del growth 0.8, Fibroblast inh 18, HCT116 bCat-KO 0.9
O=C(CCn1c(=O)oc2ccccc21)N1CCN(c2ccccc2Cl)CC1	H69AR growth 86K 18 (no result: Phagocyt inh)
CCN(CC)c1ccc(NC(=O)c2cnccn2)cc1S(=O)(=O)Nc1ccc(OC)cc1	none (no result: HUVEC inhibit, H69AR growth 86K, Fibroblast inh)
CCN1CCN(c2cc(C)c3cc(NC(=O)c4ccc(Br)o4)ccc3n2)CC1	HUVEC inhibit 4.5, Fibroblast inh 43
CC(=O)Nc1cccc(-c2nnc(SCC(=O)n3c4c(c5ccccc53)CCCC4)n2C)c1	none
COc1ccc(-c2nc(-c3ccccc3)c(-c3cc([N+](=O)[O-])ccc3C)[nH]2)cc1O	none (no result: Phagocyt inh)
C=CCn1c(=N)n(CC(O)COc2ccccc2OC)c2ccccc21 (centres undefined)	none
COc1ccc(-c2nc(C#N)c(NCc3ccccc3Cl)o2)cc1OC	H69AR growth 86K 5.7
CCOc1cc(/C=C2/C(=O)N(c3ccccc3)N=C2C)ccc1OC(=O)c1cccs1	none (no result: HUVEC inhibit, H69AR growth 86K, Fibroblast inh, Phagocyt inh)
CC(=O)[C@H]1CC[C@H]2[C@@H]3C[C@H](C)C4=CC(=O)CC[C@]4(C)[C@H]3[C@@H](O)C[C@]12C	none (no result: HUVEC inhibit, H69AR growth 86K, Fibroblast inh, Phagocyt inh)
c1ccc(-c2nnnc3ccccc23)cc1	none (no result: HUVEC inhibit, H69AR growth 86K, Fibroblast inh)
COc1ccc(C(CNc2ccc(S(=O)(=O)N3CCCC3)cc2[N+](=O)[O-])N2CCCC2)cc1 (centres undefined)	none (no result: HUVEC inhibit, H69AR growth 86K, Fibroblast inh)
CN1CCCN(C(c2ccccc2)c2ccc(Cl)cc2)CC1 (centres undefined)	H69AR growth 86K 25 (no result: Phagocyt inh)
CCCn1c(N)c(C(=O)CSc2nnnn2-c2ccc(O)cc2)c(=O)n(C)c1=O	none
COc1ccc(-c2c[n+]3c4n2CCCCC4=C(c2ccc(Br)cc2)C3)cc1	none (no result: HUVEC inhibit, H69AR growth 86K, Fibroblast inh)
Oc1c(C(c2ccco2)N2CCN(C(c3ccccc3)c3ccccc3)CC2)sc2ncnn12 (centres undefined)	H69AR growth 86K 33.3
COc1ccc(Cn2c(CCC(=O)Nc3ccc(C)c(C)c3)nc3cccnc32)cc1	H69AR growth 86K 37
CCN(CC)S(=O)(=O)c1ccc(-c2nnc(SCC(=O)Nc3nc(C)cs3)o2)cc1	none
CCC1CCC2(CC1)NNC(=S)NN2	none (no result: HUVEC inhibit, H69AR growth 86K, Fibroblast inh)
C=CCn1c(SCC(=O)c2[nH]c(C)c(C(=O)OCC)c2C)nc2scc(-c3ccc(OC)c(OC)c3)c2c1=O	PTEN del growth 0.8, HCT116 bCat-KO 1.0 (no result: HUVEC inhibit, H69AR growth 86K, Fibroblast inh)
CCN(CC)C(=O)C1CCCN(c2ccc([N+](=O)[O-])cc2/C=N/NC(=O)c2cccc(O)c2)C1 (centres undefined)	none (no result: HUVEC inhibit, H69AR growth 86K, Fibroblast inh)
Cc1ccc(CNC(=O)CSc2c3c(nc4ccc(Cl)cc24)CCCC3)o1	H69AR growth 86K 15.3
COc1ccc(C2C(=O)N(C3CCCCC3)CC(=O)N2C2CCCC2)cc1 (centres undefined)	none (no result: Phagocyt inh)
OC(Cn1ccnc1)c1ccc(Cl)cc1Cl (centres undefined)	none
CSc1nsc(SCc2ccc(F)cc2)n1	H69AR growth 86K 30 (no result: Fibroblast inh)
CCn1c(COc2ccc3c(c2)CCCC3)nnc1SCC(=O)Nc1ccc(C(=O)OC)cc1	none (no result: HUVEC inhibit, H69AR growth 86K, Fibroblast inh)
Cc1ccc(C)c(N2CCN(c3nc4ccccc4c(=O)n3Cc3ccccc3)CC2)c1	none
